Assay outcomes from PubChem BioAssay.
HTR2A ag = mouse Htr2a agonists via beta-arrestin recruitment, primary screen, cell-based, luminescence; CHO-K1 mHTR2A beta-arrestin complementation; percent of 30 µM serotonin response; activation, % at 7.6 µM; actives 0.66% (n = 360,000); AID 624169, 2012;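 active = activation above a run cutoff, the mean activation of all tested compounds plus 3 SD, cut at about 14% in these data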;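 note: 0% = plate median of compound wells and 100% = 30 µM serotonin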
Target sequence (P35363 whole entry, looked up): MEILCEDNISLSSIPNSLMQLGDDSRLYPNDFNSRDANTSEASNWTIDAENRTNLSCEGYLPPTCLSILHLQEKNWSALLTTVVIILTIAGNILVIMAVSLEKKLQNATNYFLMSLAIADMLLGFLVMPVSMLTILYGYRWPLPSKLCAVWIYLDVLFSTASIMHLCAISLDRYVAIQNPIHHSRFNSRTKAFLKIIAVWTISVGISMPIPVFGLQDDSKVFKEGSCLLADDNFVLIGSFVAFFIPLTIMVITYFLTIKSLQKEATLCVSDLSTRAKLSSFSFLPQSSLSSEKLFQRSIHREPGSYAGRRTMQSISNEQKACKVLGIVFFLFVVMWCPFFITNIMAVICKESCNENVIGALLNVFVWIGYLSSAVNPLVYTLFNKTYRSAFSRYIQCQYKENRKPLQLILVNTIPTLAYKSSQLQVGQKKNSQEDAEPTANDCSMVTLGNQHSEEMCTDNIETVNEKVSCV
CHRM1 agonist = human M1 muscarinic receptor agonists, primary screen, Fluo-8 calcium fluorescence, CHO-K1 cells, HTS; CHO-K1 hM1, agonist mode; 0% DMSO, 100% acetylcholine EC100; activation, % at 3 µM; AID 588814, 2011; actives 0.33% (n = 360,000); Muscarinic acetylcholine receptor M1 (Homo sapiens), P11229;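 active = activation above the run's mean compound activation plus 3 SD, cut at about 16% in these data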;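 note: peak over basal fluorescence ratio within a 140 s kinetic read after compound addition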
CHRM1 PAM = human M1 muscarinic receptor positive allosteric modulators, primary screen, CHO-K1 cells, Fluo-8 calcium fluorescence, 1536-well. Muscarinic acetylcholine receptor M1 (Homo sapiens), P11229. CHO-K1 hM1, ACh EC20; 0% = ACh EC20, 100% = maximal ACh. activation, % at 3 µM. actives 0.088% (n = 360,000). AID 588819, 2011; in the data active = activation above about 19%, passing the limit was not always enough
TAAR1 antag = human TAAR1 antagonists, primary screen, Fluo-8 calcium fluorescence, CHO RD-HGA16 cells; Trace amine-associated receptor 1 (Homo sapiens), Q96RJ0; antagonist; actives 1.5% (n = 360,000); inhibition, % at 3 µM; AID 624466, 2012;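 active = inhibition above a per-plate cutoff, the mean inhibition of test compounds on that plate plus 3 SD, cut at about 49% in these data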;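 note: 0% = DMSO plus EC80 beta-PEA response and 100% = DMSO alone without agonist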
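System: CHO RD-HGA16 cells bearing hTAAR1. Reagent: EC80 β-phenethylamine stimulus. Schedule: seeding 17-24 h prior, 75-min 37 °C, 30-min RT dye loading. Signal: Fluo-8 intracellular calcium dye fluorescence, real-time kinetic reads. Read-out: % inhibition from peak post-agonist over basal fluorescence ratio. Benchmarks: vehicle wells and EC80 agonist wells. Replicates: n of 1.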
TAAR1 ag = human TAAR1 agonists, primary screen, Fluo-8 calcium fluorescence, CHO RD-HGA16 cells. vehicle wells 0%, saturating PEA agonist 100%. actives 0.99% (n = 360,000). activation, % at 3 µM. Trace amine-associated receptor 1 (Homo sapiens), Q96RJ0;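 active = activation above the mean activation of all test compounds in the run plus 3 SD, cut at about 38% in these data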
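System: CHO RD-HGA16 cells carrying human TAAR1 plus Gα16; Incubation: 17-24 h seeding, 75 min 37 °C dye, 30 min RT; Measured by: Fluo-8 fluorescence, 5 s baseline then 140 s kinetic read; Control set: DMSO and PEA EC100; Replication: single well for each compound.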
CHRM1 antagonist = human M1 muscarinic receptor antagonists, primary screen, CHO-K1 cells, Fluo-8 calcium fluorescence, 1536-well; Muscarinic acetylcholine receptor M1 (Homo sapiens), P11229; CHO-K1 hM1, ACh EC80 antagonist; inhibition, % at 3 µM; AID 588852, 2011; actives 1.3% (n = 360,000);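 active = percent inhibition above its own plate's cutoff, namely the mean of that plate's compound wells plus 3 SD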;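 note: peak over basal fluorescence ratio during 140 s after agonist addition; 0% = ACh EC80 plus DMSO and 100% = DMSO alone without agonist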
* hit, by the source's call; . = no result given. The list is not random: actives were taken first. Their share in the collection is about 3.9%.

SMILES	HTR2A ag	CHRM1 agonist	CHRM1 PAM	TAAR1 antag	TAAR1 ag	CHRM1 antagonist
CC(C)C(O)(C#CCN1CCCCCC1)c1ccccc1 (stereo not drawn)	1	-14	-33	-1	10	87*
Cc1ccc(NC(=O)CCC(=O)N/N=C/c2ccccc2O)cc1	-2	-7	-4	-2	38*	-9
CCN=C1SC(C(=O)NCCc2ccccc2)CC(=O)N1CC (stereo not drawn)	0	-1	-14	40	19	26*
COc1ccccc1-c1cccc(-c2nc(C(=O)Nc3nccs3)cc3c2[C@@H](CCO)N(C(=O)CC2CC2)C3)c1	3	.	.	51*	11	.
CC(Oc1cccc(Cl)c1)C(=O)Nc1ccc(S(=O)(=O)N(C)C2CCN(C)CC2)cc1 (stereo not drawn)	-7	7	8	11	42*	3
O=C(Nc1ccc(Cl)cc1)N1CCC(c2nc(-c3ccccc3Cl)no2)CC1	-3	0	-17	32	11	20*
COc1ccc(-c2ccc3c(c2)S(=O)(=O)c2cccc(C(=O)NC[C@@H]4CCCO4)c2C3=O)cc1OC	15*	-5	-12	57*	21	29
COC(=O)Cc1nnn2c1[C@@H](C)[C@@H](c1ccccc1Br)O[C@@H](C)C2	.	.	.	-4	9	.
C[C@@H](NCCCn1cnc2c(OCc3ccccc3)ncnc21)c1cccc2ccccc12	-1	-7	-9	7	15	12
Cc1ccc(NS(=O)(=O)c2ccc(NC(=O)c3cccc(NC(=O)C(C)C)c3)cc2)cc1	-4	-1	7	53*	8	8
COc1ccccc1N1CCN(C(=O)C2CCCN(c3ncnc4c3nc3n4CCCCC3)C2)CC1 (stereo not drawn)	1	0	8	-6	5	-9
COc1cc(OC)cc(C(=O)N[C@H](C(=O)Nc2cc(F)ccc2C)C(C)C)c1	-5	-6	6	-23	-1	-4
COc1ccc(NC(=O)CSc2nc(N)c(NC(=O)c3ccccc3F)c(=O)[nH]2)cc1	3	-1	14	-20	5	-12
Cc1ccc(C(=O)NC(=S)NNC(=O)COc2ccccc2C)cc1	2	-2	3	-13	6	6
CC1CCCC(NC(=O)c2ccc3c(SCC(=O)O)c4c(nc3c2)CCC4)C1C (stereo not drawn)	1	-2	-6	1	16	39*
CN(C(=O)CSc1cc(Cl)ccc1Cl)C1CCS(=O)(=O)C1 (stereo not drawn)	-2	-2	23	-10	3	-29
CC1Cc2ccccc2N1C(=O)CSc1nc2c(c(=O)n(C)c(=O)n2C)n1Cc1ccccc1 (stereo not drawn)	0	-3	-18	52*	17	41*
CC[n+]1c(-c2ccccc2)csc1Nc1c(C)n(C)n(-c2ccccc2)c1=O	6	-9	-26	-4	7	51*
COc1ccccc1CCNC(=O)c1ccc(NC(=O)CC2SC(N3CCCCC3)=NC2=O)cc1 (stereo not drawn)	-15	-6	3	-1	31	-2
O=C(N/N=C/c1cccc2ccccc12)c1cccnc1	-2	-2	10	-10	3	-13
COc1cc(NC(=O)c2ccc3c(SCC(=O)O)c4c(nc3c2)CCC4)cc(OC)c1OC	-3	5	20	-33	3	-4
O=C(Nc1cccc(C(F)(F)F)c1)N1CCC(c2nc(-c3ccc(F)cc3)no2)CC1	-3	-9	-34	9	11	65*
O=C(Nc1ccc(Oc2ccccc2)cc1)c1csc([C@@H]2O[C@H](CO)[C@@H](O)[C@H]2O)n1	3	1	-14	59*	8	34*
O=C(c1cccc(C(F)(F)F)c1)C1CCCN(Cc2cccn2-c2ccccn2)C1 (stereo not drawn)	1	-14	-36	4	12	35*
CCCNS(=O)(=O)c1cc2c3c(c1)CCN3C(=O)CC2	7	-3	3	-1	3	0
SMILES	HTR2A ag	CHRM1 agonist	CHRM1 PAM	TAAR1 antag	TAAR1 ag	CHRM1 antagonist
Cc1ccc(N2C(=O)C(CN3CCCC3)C2c2ccccc2)cc1 (stereo not drawn)	-10	-16	-37	7	8	25*
COc1ccc(C(=O)OCC(=O)c2ccc3c(c2)NC(=O)CO3)cc1OC	5	-1	8	-20	6	-7
CCN1C(=O)C(=O)N(CC(=O)N2CCC(C)Sc3ccccc32)C1=O (stereo not drawn)	-1	-1	9	5	0	-5
CS(=O)(=O)c1nc(S(=O)(=O)c2ccc(Cl)cc2)c(NCCCN2CCCC2=O)s1	2	-10	8	7	-1	-10
CN(C)CCOc1ccccc1-c1ccccc1	-6	-6	-21	7	9	45*
COc1cc(OC)cc(C(=O)NC2CC(C)(C)NC(C)(C)C2)c1	3	1	19	-14	3	-11
O=C(Nc1ccccc1N1CCCC1)c1ccc([N+](=O)[O-])o1	2	-1	14	-13	-1	-18
COc1ccc2cc(C3CC=C(CO)CN3S(=O)(=O)c3ccccc3[N+](=O)[O-])n(C(=O)OC(C)(C)C)c2c1 (stereo not drawn)	-2	.	.	50*	3	.
CCOC(=O)C1CCCN(c2cc(C)nc3cc(-c4ccc(F)cc4)nn23)C1 (stereo not drawn)	-3	46*	-26	28	43*	24
CCc1ccc(CN2CCC(n3nccc3NC(=O)c3ccccc3Cl)CC2)cc1	-12	28*	6	-2	21	-16
Cc1ccc(NC(=O)C2CCCN2S(=O)(=O)c2ccc3c(c2)n(C)c(=O)c(=O)n3C)cc1C (stereo not drawn)	-1	-11	15	-3	0	-20
CC(O)(C#CCN1CCCC1)c1ccccc1 (stereo not drawn)	2	-9	-21	-14	5	41*
CCN1CCN(c2ccc(S(=O)(=O)N3CCCC3)cn2)CC1	3	-6	-18	-17	1	36*
Cc1ccc(S(=O)(=O)c2cccc(S(=O)(=O)N3CCOCC3)c2)cc1S(=O)(=O)N1CCOCC1	2	-3	3	-15	2	6
O=C(C(=O)N1CCC(CNS(=O)(=O)c2ccccc2OC(F)(F)F)CC1)c1cccs1	.	.	.	-13	4	.
N#CC1(NC(=O)CSc2nc3ccccc3o2)CCCCC1	-2	0	8	-5	2	-11
CC12CCC(C/C1=N/O)C2(C)CBr (stereo not drawn)	7	-3	14	-10	2	-21
Cc1cc(C(=O)CSc2nc(N)cc(=O)[nH]2)c(C)n1CCc1ccc(F)cc1	-7	-3	6	17	32	-8
NC(=O)c1nsc(C(=O)N(c2cccc(F)c2)C(C(=O)NCc2ccccc2)c2ccc(O)cc2)c1N (stereo not drawn)	12	-3	-5	52*	18	16
